The list is not random: actives were taken first. Their share in the collection is about 1.8%.
DDE Tn6 FP inh: inhibitors of Tn6 peptide binding to fibrin DD(E), primary screen, biochemical, fluorescence polarization, human fibrin, Tn6 probe; inhibition, % at 8.3 µM; Fibrinogen beta chain (Homo sapiens), P02675; actives 0.21% (n = 370,000); AID 720509, 2013; Fibrin DD(E) TRITC-Tn6 fluorescence polarization displacement;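 active = inhibition above a per-campaign cutoff: mean of compounds within control limits plus 3 SD, cut at about 15% in these data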
Target sequence (P02675 whole entry, looked up): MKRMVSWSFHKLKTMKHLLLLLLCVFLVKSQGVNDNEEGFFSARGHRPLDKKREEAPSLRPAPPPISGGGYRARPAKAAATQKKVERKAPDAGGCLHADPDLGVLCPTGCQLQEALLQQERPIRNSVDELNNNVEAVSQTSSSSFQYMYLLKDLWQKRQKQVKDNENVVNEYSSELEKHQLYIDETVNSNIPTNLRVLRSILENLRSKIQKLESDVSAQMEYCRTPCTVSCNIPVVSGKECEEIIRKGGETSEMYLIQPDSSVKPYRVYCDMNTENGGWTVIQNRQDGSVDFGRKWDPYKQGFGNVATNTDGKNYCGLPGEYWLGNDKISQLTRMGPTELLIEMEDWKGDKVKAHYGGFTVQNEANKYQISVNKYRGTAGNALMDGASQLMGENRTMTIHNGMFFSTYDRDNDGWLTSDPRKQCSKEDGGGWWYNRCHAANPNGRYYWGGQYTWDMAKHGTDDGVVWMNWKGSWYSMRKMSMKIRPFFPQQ
CAL PDZ FP-1: CAL PDZ peptide-binding inhibitors, primary screen, biochemical, fluorescence polarization, Cer-tagged CAL PDZ, HTS | purified CAL PDZ, TMR-peptide fluorescence polarization, 1 h | actives 0.02% (n = 330,000) | inhibition, % at 20 µM;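 active = highest replicate inhibition of at least 40%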
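Material: tagged CAL PDZ protein CerCALP, purified; buffer or medium: sodium phosphate/NaCl buffer pH 7.4 with TCEP, IgG, Thesit; also added: fluorescent TMR peptide probe; schedule: 1 h incubation at room temperature before polarization reading; technique: fluorescence polarization from S- and P-plane intensities, G-factor corrected; control set: unlabelled peptide and DMSO controls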
DDE Tn7 FP inh: inhibitors of Tn7 peptide binding to fibrin DD(E), primary screen, biochemical, fluorescence polarization, human fibrin, Tn7 probe | FP displacement of FITC-Tn7 peptide from fibrin DD(E); 0% = median of compound wells per plate | inhibition, % at 8.3 µM | actives 0.13% (n = 370,000) | AID 720508, 2013;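 active = inhibition above the mean of compounds falling within the control limits plus 3 SD of them, cut at about 14% in these data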
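Assay system: Human fibrin DD(E) protein | Medium: Tris buffer with calcium and detergent, pH 7.8 | Reagent: 0.1 µM fluorescent Tn7 | Compound dosing: Single point at 8.3 µM | Times: 10 min preincubation, 3 h with tracer, room temperature | Detection: Fluorescence polarization of the labelled Tn7 tracer | Controls: Aha-Tn7 high control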
GRK2 inh: compounds blocking aptamer binding on GRK2 – biochemical, human GRK2, bead flow cytometry, HTS, primary screen; FAM-aptamer displacement from GRK2; inhibition of aptamer binding, % at 10 µM; actives 0.59% (n = 330,000);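 active = inhibition of aptamer binding above 40%, roughly 3 SD of noise, on plates passing a quality check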;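 note: median bead fluorescence of bound FAM aptamer so fluorescent compounds give negative values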
ARNT TACC3 PPI: disruptors of ARNT/TACC3 protein interaction, primary screen, biochemical, AlphaScreen, single concentration; Transforming acidic coiled-coil-containing protein 3 (Homo sapiens), Q9Y6A5; AlphaScreen His-ARNT PAS-B/GST-TACC3 binding, luminescence; TACC3 fragment carries E629A point mutation; inhibition, % at 9.99 µM; actives 0.66% (n = 390,000);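 active = mean inhibition of replicates at least 50% and at least half of replicates each reaching 50%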
CAL PDZ FP-2: untagged CAL PDZ binding inhibitors, primary screen, biochemical, fluorescence polarization, HTS. actives 0.92% (n = 300,000). AID 602252, 2012. purified CAL PDZ, TMR-peptide fluorescence polarization, 1 h. Golgi-associated PDZ and coiled-coil motif-containing protein (Homo sapiens), Q9HD26. inhibition, % at 24.9 µM;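 active = mean inhibition of at least 30% with at least half of replicates also reaching 30%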
ARNT Alpha ctr: AlphaScreen signal interference compounds, dose response, artefact control for ARNT-TACC3 interaction inhibitor project, biochemical, luminescence, cherry-pick | shares compounds with ARNT TACC3 PPI | His-ARNT PASB-GST AlphaScreen artifact counter-screen | actives 50% (n = 1,200) | AC50, µM (top dose mostly 68 µM);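 active = every separate test run was called active for a drop in luminescence, with AC50 within twice the top valid dose, actives reach about 71 µM in these data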
A number is an active result; n = inactive; x = no result given; + = active, no number.

SMILES	DDE Tn6 FP inh	CAL PDZ FP-1	DDE Tn7 FP inh	GRK2 inh	ARNT TACC3 PPI	CAL PDZ FP-2	ARNT Alpha ctr
O=C1c2cccnc2-c2ncccc21	n	n	n	n	n	n	x
COc1ccc(C(C(=O)NC2CCCC2)N(C(=O)c2snc(-c3ccc(F)cc3)c2N)c2ccc(OC)cc2)cc1 (stereo not drawn)	n	n	n	n	n	n	x
Cc1ccccc1CS(=O)(=O)Cc1ccc(C(=O)NCc2ccccn2)o1	n	n	n	n	53	n	n
C=Cc1ccc(Cn2c(=O)n(C)c(=O)c3sccc32)cc1	n	n	n	n	n	n	x
CCCCC(=O)NC(c1cccc([N+](=O)[O-])c1)c1ccc2cccnc2c1O (stereo not drawn)	n	n	n	x	61.1	n	8.12µM
COc1ccc(S(=O)(=O)Nc2ccc3c(c2)CC(=O)N([C@H](C)CO)C[C@H](C)[C@@H](CN(C)C(=O)Nc2ccc(F)cc2)O3)cc1	x	x	x	x	n	x	x
O=C(c1cc(-c2ccccc2)on1)N1CCC(N2CCOCC2)CC1	x	x	x	x	x	x	n
COc1ccc(NC(=O)N[C@H]2CC[C@@H](CCn3cc(-c4ccccn4)nn3)O[C@@H]2CO)cc1	x	x	x	x	95	x	39µM
CCOc1ccc(OCC)c(S(=O)(=O)N2CCCCC2)c1	n	n	n	n	n	x	x
C[C@@H]1CN([C@@H](C)CO)S(=O)(=O)c2ccc(C#CCC3CCCC3)cc2O[C@H]1CN(C)C(=O)c1ccccn1	x	x	x	x	n	x	x
Cc1ncc(CO)c(/C=N/NC(=O)c2cc(Br)ccc2O)c1O	n	n	n	n	62	x	47µM
COCc1c(C(=O)N/N=C/c2c[nH]c3ccccc23)nnn1-c1nonc1N	n	n	n	n	n	n	x
CC(C)(C)c1ccc(CNc2nc(-c3ccccn3)nnc2-c2ccccc2)cc1	n	x	n	x	x	x	3.7µM
CC(=O)N(C)C[C@@H]1Oc2cc(C#Cc3ccc(F)cc3)ccc2S(=O)(=O)N([C@@H](C)CO)C[C@@H]1C	x	x	x	x	n	x	x
Cc1ccc(C(=O)NCc2ccncc2)cc1S(=O)(=O)Nc1cccc(C)c1C	n	n	n	n	x	x	x
C[C@H](CO)N1C[C@H](C)[C@H](CN(C)Cc2ccccc2)Oc2ncc(C#CC3(O)CCCC3)cc2C1=O	x	x	x	x	n	x	x
FC(F)(F)c1cnc(-c2cnc(-c3ccccn3)nc2)c(Cl)c1	n	n	n	n	55	n	n
Cc1ccc(-n2ncc3c(SCc4cccnc4)ncnc32)c(C)c1	n	n	n	x	n	n	x
Cc1[nH][nH]c(=O)c1C(c1ccc(-c2ccc(F)cc2)o1)c1c(C)[nH][nH]c1=O	n	n	n	n	48	n	n
COc1ccc(-c2ccc(CNCc3ccccn3)o2)cc1Cl	x	x	x	n	x	x	x
C=CCN(CC#Cc1cccnc1)Cc1ccc(OC)cc1OC	n	x	n	x	x	x	x
CCN(CC)C(=O)[C@H]1C[C@H](CC(=O)NCc2ccc(OC)c(OC)c2)C(=O)N2CCc3c([nH]c4ccc(Cl)cc34)[C@]12C	n	n	n	n	27	n	n
COc1ccc(Cc2nnc(N/N=C(\C)c3ccccc3)[nH]c2=O)cc1OC	n	n	n	n	47	n	n
CCOc1ccc(C2=Nn3c(nnc3-c3ccccn3)SC2)cc1	n	n	n	n	63	n	n
CCCOc1ccc(/C=N/Nc2cc(N3CCOCC3)ncn2)c(O)c1	n	n	n	n	58	n	n
SMILES	DDE Tn6 FP inh	CAL PDZ FP-1	DDE Tn7 FP inh	GRK2 inh	ARNT TACC3 PPI	CAL PDZ FP-2	ARNT Alpha ctr
CCCCNC(=S)Nc1ccc(-c2nc3ccc(C)cc3s2)cc1	n	n	n	n	n	n	x
C[C@H](CO)N1C[C@H](C)[C@H](CN(C)CC2CCOCC2)Oc2ncc(C#Cc3cccc(F)c3)cc2C1=O	x	x	x	x	n	x	x
c1ccc(-c2cn(C[C@H]3CC[C@@H]([C@@H]4CC[C@H](Cn5cc(-c6ccccn6)nn5)O4)O3)nn2)nc1	n	n	n	n	66	n	11µM
C[C@@H]1CN([C@H](C)CO)S(=O)(=O)c2ccc(C#CC3CCCC3)cc2O[C@H]1CN(C)C	x	x	x	x	n	x	x
Cc1ccccc1C(=O)NCC(=O)NNC(=O)c1cccc(Cl)c1	n	n	n	n	n	n	x
Cc1ccccc1-c1ncc(CN2CCC(CO)(CCCc3ccccc3)CC2)cn1	n	n	n	n	n	x	x
CC(=O)c1cccc(NC(=O)CSc2ccc(-c3ccccn3)nn2)c1	n	n	n	n	55	n	15µM
CCN(C(=O)COc1cccc2cccnc12)C1CCS(=O)(=O)C1 (stereo not drawn)	n	n	n	n	53	n	n
O=C(CN1CCCCCC1)Nc1ccccc1[N+](=O)[O-]	n	x	n	n	51	n	n
Oc1c(CN2CCOCC2)cc(COCc2ccccc2)c2cccnc12	n	n	n	n	56	n	4µM
COC(=O)[C@]12C=CCN1[C@H](c1ccc(OC)c(OC)c1)c1c(c3ccccc3n1S(=O)(=O)c1ccc(C)cc1)C2	n	x	n	x	x	x	x
Clc1cccc(CNc2nc(-c3ccccn3)nnc2-c2ccccc2)c1	n	x	n	x	x	x	2.2µM
C[C@@H]1CN([C@@H](C)CO)C(=O)c2cc(C#CCc3ccccc3)cnc2O[C@@H]1CN(C)Cc1cccc(C(=O)O)c1	x	x	x	x	n	x	x
COc1ccc(OC)c(-n2nnnc2SCC(=O)Nc2ccccc2OC)c1	n	n	n	n	+	x	n
O=C(Nc1ccc(Cl)cc1)N1CCN(c2ncccn2)CC1	n	n	n	n	n	n	x
O=C(O)CSc1cc(NS(=O)(=O)c2cccc([N+](=O)[O-])c2)c2ccccc2c1O	n	n	n	x	61	n	n
C=CCNCCCOc1ccc(C(C)(C)c2ccccc2)cc1	n	n	n	n	n	n	x
C[C@@H]1CN([C@@H](C)CO)C(=O)c2cccc(NC(=O)c3cnccn3)c2O[C@@H]1CN(C)Cc1ccccc1	x	x	x	x	n	x	x
